In brackets after ≈: the same amount, converted by molar mass. Activity calls are given as the source filed them. The rule behind the calls is not given here.
What was measured:
Escherichia coli [1] = test: Antibacterial activity against Escherichia coli NCTC 8192 assessed as growth inhibition after 18 hrs by broth microdilution method; type: functional; conditions: NCTC 8192, 18 h
Summary of the method: (§1)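 Frozen stocks (-80 °C, tryptic soy broth with 15% glycerol); S. aureus subcultured on blood agar and identified by catalase, coagulase and clumping factor. Inoculum at 0.5 McFarland. MIC = lowest concentration preventing growth; triplicates, per CLSI.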

[2] = system: Staphylococcus epidermidis; test: Antibacterial activity against Staphylococcus epidermidis ATCC 12228 assessed as growth inhibition after 18 hrs by broth microdilution method; type: functional; conditions: ATCC 12228, 18 h; summary of the method: as §1
[3] = system: Staphylococcus epidermidis; test: Bactericidal activity against Staphylococcus epidermidis ATCC 12228 after 18 hrs by broth microdilution method; type: functional; conditions: ATCC 12228, 18 h
Summary of the method: (§2)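 Broth microdilution, then contents of wells without visible growth plated onto Mueller–Hinton agar and incubated 35 °C for 18 h. Triplicates, per CLSI.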

Staphylococcus aureus [4] = test: Antibacterial activity against Staphylococcus aureus ATCC 6538 assessed as growth inhibition after 18 hrs by broth microdilution method; type: functional; conditions: ATCC 6538, 18 h
Summary of the method: (§3)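 Broth microdilution in Mueller–Hinton broth with 1–600 µg/mL compound added from DMSO stocks. Inoculum adjusted to 0.5 McFarland. Strains stored at -80 °C and subcultured on blood agar before use. Incubation 37 °C for 18 h with OD600 read. MIC taken as the lowest concentration preventing growth, run in triplicate following CLSI. Vancomycin and oxacillin served as controls.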

Staphylococcus aureus [5] = test: Antibacterial activity against Staphylococcus aureus ATCC 29213 assessed as growth inhibition after 18 hrs by broth microdilution method; type: functional; conditions: ATCC 29213, 18 h; summary of the method: as §3
Staphylococcus aureus [6] = test: Bactericidal activity against Staphylococcus aureus ATCC 29213 after 18 hrs by broth microdilution method; type: functional; conditions: ATCC 29213, 18 h; summary of the method: as §2
Escherichia coli [7] = test: Bactericidal activity against Escherichia coli NCTC 8192 after 18 hrs by broth microdilution method; type: functional; conditions: NCTC 8192, 18 h; summary of the method: as §2
Staphylococcus aureus [8] = test: Bactericidal activity against Staphylococcus aureus ATCC 6538 after 18 hrs by broth microdilution method; type: functional; conditions: ATCC 6538, 18 h; summary of the method: as §2
Proteus vulgaris = test: Antibacterial activity against Proteus vulgaris ATCC 49990 assessed as growth inhibition at 1 to 600 ug/mL after 18 hrs by broth microdilution method; type: functional, organism-based
Pseudomonas aeruginosa = test: Antibacterial activity against Pseudomonas aeruginosa NCTC 6249 assessed as growth inhibition at 1 to 600 ug/mL after 18 hrs by broth microdilution method; type: functional, organism-based
Staphylococcus aureus [9] = test: Antibacterial activity against Staphylococcus aureus ATCC 29213 assessed as growth inhibition at 1 to 600 ug/mL after 18 hrs by broth microdilution method; type: functional, organism-based
Summary of the method: as §1, with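 “McFarland. DMSO-dissolved compounds 1–600 µg/mL in Mueller–Hinton broth, 37 °C 18 h, OD600 read with and without compound.” for “McFarland.”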

[10] = system: Staphylococcus epidermidis; test: Antibacterial activity against Staphylococcus epidermidis ATCC 12228 assessed as growth inhibition at 1 to 600 ug/mL after 18 hrs by broth microdilution method; type: functional, organism-based
Staphylococcus aureus [11] = test: Antibacterial activity against Staphylococcus aureus ATCC 6538 assessed as growth inhibition at 1 to 600 ug/mL after 18 hrs by broth microdilution method; type: functional, organism-based
Summary of the method: as §1, with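 “McFarland. DMSO-dissolved compounds 1–600 µg/mL in Mueller–Hinton broth, 37 °C 18 h, OD600 read with and without compound.” for “McFarland.”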

Enterococcus faecalis = test: Antibacterial activity against Enterococcus faecalis ATCC 29212 assessed as growth inhibition at 1 to 600 ug/mL after 18 hrs by broth microdilution method; type: functional, organism-based
Candida albicans = test: Antifungal activity against Candida albicans ATCC 10231 assessed as growth inhibition at 1 to 600 ug/mL after 18 hrs by broth microdilution method; type: functional, organism-based
Proteus mirabilis = test: Antibacterial activity against Proteus mirabilis ATCC 29906 assessed as growth inhibition at 1 to 600 ug/mL after 18 hrs by broth microdilution method; type: functional
Escherichia coli [12] = test: Antibacterial activity against Escherichia coli NCTC 8192 assessed as growth inhibition at 1 to 600 ug/mL after 18 hrs by broth microdilution method; type: functional, organism-based

Row | SMILES | MIC (Escherichia coli [1]) [µg/mL] | MIC [2] [µg/mL] | MBC [3] [µg/mL] | MIC (Staphylococcus aureus [4]) [µg/mL] | MIC (Staphylococcus aureus [5]) [µg/mL] | MBC (Staphylococcus aureus [6]) [µg/mL] | MBC (Escherichia coli [7]) [µg/mL] | MBC (Staphylococcus aureus [8]) [µg/mL] | Activity (Proteus vulgaris) | Activity (Pseudomonas aeruginosa) | Activity (Staphylococcus aureus [9]) | Activity [10] | Activity (Staphylococcus aureus [11]) | Activity (Enterococcus faecalis) | Activity (Candida albicans) | Activity (Proteus mirabilis) | Activity (Escherichia coli [12])
1 | O=C1CN(/N=C/c2ccc([N+](=O)[O-])o2)C(=O)N1 [NITROFURANTOIN] | 16 (≈ 67.2 µM) | 8 (≈ 33.6 µM) | 32 (≈ 134 µM) | 16 (≈ 67.2 µM) | 16 (≈ 67.2 µM) | 32 (≈ 134 µM) | 32 (≈ 134 µM) | 32 (≈ 134 µM) | – | – | – | – | – | – | – | – | –
2 | C/C(=N\NC(=O)c1c(C)n(Cc2ccccc2)c[n+]1[O-])c1ccccc1 | – | – | – | – | – | – | – | – | inactive | inactive | inactive | inactive | inactive | inactive | inactive | inactive | inactive
3 | Cc1c(C(=O)N/N=C/c2ccc([N+](=O)[O-])cc2)[n+]([O-])cn1Cc1ccccc1 | – | – | – | – | – | – | – | – | inactive | inactive | inactive | inactive | inactive | inactive | inactive | inactive | inactive
4 | Cc1c(C(=O)N/N=C/c2ccccc2O)[n+]([O-])cn1Cc1ccccc1 | – | – | – | – | – | – | – | – | inactive | inactive | inactive | inactive | inactive | inactive | inactive | inactive | inactive
5 | Cc1c(C(=O)N/N=C/c2ccccc2)[n+]([O-])cn1Cc1ccccc1 | – | – | – | – | – | – | – | – | inactive | inactive | inactive | inactive | inactive | inactive | inactive | inactive | inactive
6 | O=C(N[C@H](CO)[C@H](O)c1ccc([N+](=O)[O-])cc1)C(Cl)Cl [CHLORAMPHENICOL] | 0.25 (≈ 0.774 µM) | 0.5 (≈ 1.55 µM) | 2 (≈ 6.19 µM) | 1 (≈ 3.09 µM) | 1 (≈ 3.09 µM) | 4 (≈ 12.4 µM) | 0.5 (≈ 1.55 µM) | 4 (≈ 12.4 µM) | – | – | – | – | – | – | – | – | –
